# Assay results taken from ChEMBL document CHEMBL1143739, “SAR study of bicyclo[4.1.0]heptanes as melanin-concentrating hormone receptor R1 antagonists: taming hERG” (Bioorg Med Chem, 2007).
# Biological target: Melanin-concentrating hormone receptor 1 (Homo sapiens, UniProt Q99705)
# Experiment: Displacement of [125I]MCH from MCHR1 expressed in CHO cells
# Format: cell-based
# Procedure, shortened: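 Human MCH R1, CHO cell membranes (0.1 mg/mL) on SPA beads (1 mg/mL). Buffer: 25 mM HEPES, 10 mM MgCl2, 5 mM MnCl2, 0.1% BSA, pH 7.4. Incubation 2–4 h at room temperature, scintillation count. Ki by non-linear regression; mean ± range of two determinations, each in quadruplicate.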
# Melanin-concentrating hormone receptor 1, sequence (Q99705 whole entry): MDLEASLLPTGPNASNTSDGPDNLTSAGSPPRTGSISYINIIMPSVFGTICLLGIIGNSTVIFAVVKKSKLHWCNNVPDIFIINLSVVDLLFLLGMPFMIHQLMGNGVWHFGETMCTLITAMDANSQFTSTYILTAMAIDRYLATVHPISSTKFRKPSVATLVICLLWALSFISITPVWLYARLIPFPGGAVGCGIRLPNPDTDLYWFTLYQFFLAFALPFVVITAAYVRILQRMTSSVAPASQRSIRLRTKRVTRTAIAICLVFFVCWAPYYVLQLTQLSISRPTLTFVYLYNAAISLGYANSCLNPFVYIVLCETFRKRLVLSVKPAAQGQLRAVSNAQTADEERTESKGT
row,SMILES,Ki [nM]
1,N#Cc1cccc([C@]23CC[C@@H](N(CCN4CC[C@@H](O)C4)C(=O)Nc4ccccc4F)CC2C3)c1 (stereo partly specified),1880
2,Cc1cc(C)cc(NC(=O)N(CCN2CC[C@@H](O)C2)[C@@H]2CC[C@]3(c4cccc(C#N)c4)CC3C2)c1 (stereo partly specified),539
3,CC(=O)NC1CCN(CCN(C(=O)Nc2ccc(F)c(Cl)c2)[C@@H]2CC[C@]3(c4cccc(C#N)c4)CC3C2)C1 (stereo partly specified),23
4,CN(C)Cc1ncc(C2=CCC(N(CCN3CCCC3)C(=O)Nc3ccc(F)c(Cl)c3)CC2)s1 (stereo unspecified),648
5,N#Cc1cccc([C@]23CC[C@@H](N(CCN4CC[C@@H](O)C4)C(=O)Nc4cccc(Br)c4)CC2C3)c1 (stereo partly specified),34
6,N#Cc1cccc([C@]23CC[C@@H](N(CCN4CCOCC4)C(=O)Nc4ccc(F)c(Cl)c4)CC2C3)c1 (stereo partly specified),53
7,CC1CCCN1CCN(C(=O)Nc1ccc(F)c(Cl)c1)[C@@H]1CC[C@]2(c3cccc(C#N)c3)CC2C1 (stereo partly specified),16
8,CCO/N=C/c1cccc([C@]23CC[C@@H](N(CCN(C(C)C)C(C)C)C(=O)Nc4ccc(F)c(Cl)c4)CC2C3)c1 (stereo partly specified),29
9,N#Cc1cccc([C@]23CC[C@@H](N(CCN4CC[C@@H](O)C4)C(=O)Nc4ccccc4)CC2C3)c1 (stereo partly specified),132
10,O=C(Nc1ccc(F)c(Cl)c1)N(CCN1CCCC1)C1CC=C(c2ccco2)CC1 (stereo unspecified),117
11,N#Cc1cccc([C@]23CC[C@@H](N(CCN4CC[C@@H](O)C4)C(=O)Nc4ccc(F)cc4)CC2C3)c1 (stereo partly specified),54
12,N#Cc1cccc([C@]23CC[C@@H](N(CCN4CC[C@@H](O)C4)C(=O)Nc4cccc(F)c4)CC2C3)c1 (stereo partly specified),20
13,N#Cc1cccc([C@]23CC[C@@H](N(CCN4CC[C@@H](O)C4)C(=O)NC4CCCCC4)CC2C3)c1 (stereo partly specified),2210
14,CC1CCCCN1CCN(C(=O)Nc1ccc(F)c(Cl)c1)[C@@H]1CC[C@]2(c3cccc(C#N)c3)CC2C1 (stereo partly specified),15
15,O=C(Nc1ccc(F)c(Cl)c1)N(CCN1CCCC1)C1CC=C(c2cc3ccccc3o2)CC1 (stereo unspecified),316
16,Cc1ccc(NC(=O)N(CCN2CC[C@@H](O)C2)[C@@H]2CC[C@]3(c4cccc(C#N)c4)CC3C2)cc1F (stereo partly specified),48
17,N#Cc1cccc([C@]23CC[C@@H](N(CCN4CCC(O)CC4)C(=O)Nc4ccc(F)c(Cl)c4)CC2C3)c1 (stereo partly specified),22
18,N#Cc1cccc([C@]23CC[C@@H](N(CCN4CC[C@@H](O)C4)C(=O)Nc4ccc5c(c4)OCO5)CC2C3)c1 (stereo partly specified),134
19,N#Cc1cccc([C@]23CC[C@@H](N(CCN4CC[C@@H](O)C4)C(=O)Nc4cccc([N+](=O)[O-])c4)CC2C3)c1 (stereo partly specified),60
20,COc1cccc(NC(=O)N(CCN2CC[C@@H](O)C2)[C@@H]2CC[C@]3(c4cccc(C#N)c4)CC3C2)c1 (stereo partly specified),373

# More lines, now with the values ahead:
row,Ki [nM],SMILES
1,11,CCN(CCO)CCN(C(=O)Nc1ccc(F)c(Cl)c1)[C@@H]1CC[C@]2(c3cccc(C#N)c3)CC2C1 (stereo partly specified)
2,2.1,CC(C)N(CCN(C(=O)Nc1cccc(F)c1)[C@@H]1CC[C@]2(c3cccc(C#N)c3)CC2C1)C(C)C (stereo partly specified)
3,2,CC(C)N(CCN(C(=O)Nc1cc(Cl)nc(Cl)c1)[C@@H]1CC[C@]2(c3cccc(C#N)c3)CC2C1)C(C)C (stereo in doubt; 6j)
4,10.4,CC(C)N(CCN(C(=O)Nc1ccc(F)cc1)[C@@H]1CC[C@]2(c3cccc(C#N)c3)CC2C1)C(C)C (stereo partly specified)
5,15,N#Cc1cccc([C@]23CC[C@@H](N(CCN4CCCCCC4)C(=O)Nc4ccc(F)c(Cl)c4)CC2C3)c1 (stereo partly specified)
6,2.7,CC(C)N(CCN(C(=O)Nc1cccc([N+](=O)[O-])c1)[C@@H]1CC[C@]2(c3cccc(C#N)c3)CC2C1)C(C)C (stereo partly specified)
7,4.5,CC(C)N(CCN(C(=O)Nc1cc(F)cc(F)c1)[C@@H]1CC[C@]2(c3cccc(C#N)c3)CC2C1)C(C)C (stereo partly specified)
8,15,N#Cc1cccc([C@]23CC[C@@H](N(CCN4CC[C@@H](O)C4)C(=O)Nc4cc(F)cc(F)c4)CC2C3)c1 (stereo partly specified)
9,7.8,CC(C)N(CCN(C(=O)Nc1ccc(F)c(F)c1)[C@@H]1CC[C@]2(c3cccc(Br)c3)CC2C1)C(C)C (stereo partly specified)
10,5.7,CC(C)N(CCN(C(=O)Nc1cccc(Br)c1)[C@@H]1CC[C@]2(c3cccc(C#N)c3)CC2C1)C(C)C (stereo partly specified)
11,2.8,CC(C)N(CCN(C(=O)Nc1ccc(F)c(F)c1)[C@@H]1CC[C@]2(c3cccc(C#N)c3)CC2C1)C(C)C (stereo partly specified)
